# UCH37 DUB inh: human UCH37 deubiquitinating enzyme inhibition. Q9Y5K5. purified proteasome/UCH37, Ub-AMC cleavage fluorescence. inhibition, % (no concentration beside the values). 0.33% of 330,000 active. AID 588478;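 active = mean inhibition over replicate wells above about 20%, limit read from the data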;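 note: 0% = compound-free wells with enzyme and 100% = wells lacking proteasome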
#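 Material: human UCH37 enzyme supplied as purified proteasome complex. Measure: % inhibition of Ub-AMC cleavage fluorescence. Medium: pH 7.4 Tris-HCl (50 mM) with ovalbumin, ATP-MgCl2, DTT. Times: 30 min preincubation with enzyme, 25 min cleavage at room temperature. Detection: AMC fluorescence intensity at 355/460 nm.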
# PREPL inh: human PREPL enzyme inhibition | 0.68% of 320,000 active | AID 2751 | recombinant PREPL, fluorescence polarization activity-based probe | inhibition, % at 5.96 µM; in the data active = inhibition above about 43%;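 note: 0% = enzyme with DMSO and 100% = wells lacking enzyme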
# UBC13 polyUb: human UBC13 polyubiquitination inhibition. inhibition, % at 20 µM. 0.47% of 330,000 active. UBC13 polyubiquitin chain formation, TR-FRET. AID 485273. P61088; in the data active = inhibition above about 45%, passing the limit was not always enough; inconclusive = no clear call, values can overlap the other calls
# Target sequence (P61088 whole entry, looked up): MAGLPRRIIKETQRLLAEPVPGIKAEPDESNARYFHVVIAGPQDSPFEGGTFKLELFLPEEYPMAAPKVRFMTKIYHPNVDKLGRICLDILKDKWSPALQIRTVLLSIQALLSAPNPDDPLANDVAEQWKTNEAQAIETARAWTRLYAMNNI
# Apaf-1 inh: blocks human Apaf-1 apoptosome activity; O14727; reconstituted apoptosome caspase-3 activity, DEVD-Rh110 fluorescence; inhibition, % at 20 µM; 0.71% of 330,000 active; AID 489030; active = inhibition of at least 40% at 20 µM;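 note: plate controls were DMSO wells for no effect and DEVD-CHO caspase inhibitor wells for full effect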
#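 Material: cell-free apoptosome with Apaf-1, procaspase-3 and caspase-9; Buffer or medium: Hepes pH 7.5 with detergent and BSA; Reagent: cytochrome c trigger plus (Z-DEVD)2-Rh110 caspase-3 substrate; Times: compound with Apaf-1, dATP, procaspase-3 30 min, then 50 min reaction, room temperature; Technique: Rh110 fluorescence intensity.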
# Casp3 UBC13 ctr: counter-screen for UBC13 inhibitors: human caspase-3 inhibition; shares compounds with UBC13 polyUb; Recombinant caspase-3, Caspase-Glo 3/7 luminescence, 60 min; inhibition, % at 20 µM; 4% of 1,400 active; AID 488856;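 active = mean inhibition across replicates above about 26%, limit read from the data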;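 note: plate controls were DMSO with caspase-3 for no effect and DMSO wells lacking enzyme for full effect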
# Target sequence (P42574 whole entry, looked up): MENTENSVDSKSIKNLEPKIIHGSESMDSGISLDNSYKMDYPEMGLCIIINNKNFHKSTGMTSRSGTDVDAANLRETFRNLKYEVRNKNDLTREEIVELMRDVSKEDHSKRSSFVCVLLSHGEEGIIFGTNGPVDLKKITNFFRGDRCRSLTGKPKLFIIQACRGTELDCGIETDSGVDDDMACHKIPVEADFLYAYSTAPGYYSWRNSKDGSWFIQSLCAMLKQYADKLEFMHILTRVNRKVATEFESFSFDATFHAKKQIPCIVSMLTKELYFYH
# UBC13 conf: confirmation of human UBC13 polyubiquitin inhibitors; shares compounds with UBC13 polyUb; UBC13 polyubiquitination, TR-FRET, biochemical; inhibition, % at 10 µM; 68% of 1,400 active; in the data active = inhibition above about 45%; inconclusive = no clear call, values can overlap the other calls
# Starred values were filed as active, the others as inactive; ? = inconclusive; nt = no result given. An excerpt weighted towards active compounds, which were near 1.5% of everything screened.
SMILES,UCH37 DUB inh,PREPL inh,UBC13 polyUb,Apaf-1 inh,Casp3 UBC13 ctr,UBC13 conf
C#CCOCCOCCOCCNc1nc(N2CCN(C(=O)[C@H](CC(N)=O)n3cc([C@@H](N)CC(N)=O)nn3)CC2)nc(N2CCN(C(=O)[C@H](CC(N)=O)n3cc([C@@H](N)CC(N)=O)nn3)CC2)n1,1,9,9,7,nt,nt
NC(=O)NN=Cc1cn(-c2ccccc2)nc1-c1ccccc1,2,nt,nt,nt,nt,nt
O=C(CCCCCn1c(=O)[nH]c2ccccc2c1=O)NCCCN1CCN(c2ccccc2F)CC1,1,3,63*,7,-1,53*
CC(=NNC(=O)c1c(Br)c(C)nn1C)c1cccc(NC(=O)c2ccccc2C)c1,3,nt,nt,nt,nt,nt
Cc1nccn1CC(=O)NN=Cc1cccc(O)c1,0,nt,nt,nt,nt,nt
Cn1c(=O)cc(SCC(=O)N2CCN(C3CCCCC3)CC2)c2ccccc21,2,2,66*,-2,-2,?
COc1ccc(C2CCCN2C(=S)Nc2ccccc2C)cc1OC (stereo not drawn),3,29,14,-2,nt,nt
COCCNc1nc2c(-c3cccc(C(F)(F)F)c3)nnn2c2ccccc12,-386,-7,47*,10,4,?
O=C(CCc1ccccc1)NC(c1cccs1)c1cc(Cl)c2cccnc2c1O (stereo not drawn),5,nt,nt,nt,nt,nt
CCOc1ccc(C(=O)NN=Cc2ccc(SC)cc2)cc1,6,nt,nt,nt,nt,nt
CCn1c(=O)cc(SCC(=O)N2CCN(Cc3ccc4c(c3)OCO4)CC2)c2ccccc21,0,-7,61*,-7,-2,?
COC(=O)[C@@]12CCCCN1[C@H](c1ccc(-c3cc(C(C)=O)cs3)c(OC)c1)[C@H]1C(=O)N(C)C(=O)[C@H]12,-17,3,52*,10,-6,36
Cc1cccc(CSCCNC(=S)Nc2ccccc2)c1,5,-4,48*,18,6,10
COc1cc(/C=C(\NC(=O)c2ccccc2)C(=O)NCCO)c([N+](=O)[O-])cc1OC,2,9,3,0,nt,nt
COC(=O)CCCC1=CC2=CC(=O)C(C)(OC(=O)c3cccs3)C(=O)C2=CN1CCCCO (stereo not drawn),7,10,-70,38,nt,nt
O=C(NN=Cc1cccc(F)c1)c1c(O)c2ccccc2[nH]c1=O,1,nt,nt,nt,nt,nt
CN1CCN(CCCNC(=O)C2CCN(c3nnc(-n4cccc4)s3)CC2)CC1,2,15,12,16,nt,nt
Cc1ccc(C(=O)N/C(=C\c2ccc(-c3ccc(Cl)cc3)o2)C(=O)NCCCN(C)C)cc1,-37,10,47*,19,-3,70*
Cc1ccccc1NC(=O)NCc1cccnc1,2,8,3,-5,nt,nt
O=C(CCCn1c(=S)[nH]c2ccc(Br)cc2c1=O)N1CCN(c2ccccn2)CC1,4,-156,45*,7,-2,44
COc1ccccc1NC(C)C(=O)NN=Cc1ccccc1OCc1cccc(Br)c1 (stereo not drawn),0,nt,nt,nt,nt,nt
COc1ccccc1Nc1nc(NCCO)c2ccccc2n1,nt,nt,-9,-1,nt,nt
CCn1c2ccccc2c2nc3cc(OC)c(OC)cc3nc21,-191,7,7,11,nt,nt
CCC(=O)NC(C)c1cc(Cl)c2ccccc2c1O (stereo not drawn),-4,12,51*,0,0,34
CC(C)OCCCNc1nc2c(-c3ccccc3)nnn2c2ccccc12,-275,-1,46*,12,-4,41
SMILES,UCH37 DUB inh,PREPL inh,UBC13 polyUb,Apaf-1 inh,Casp3 UBC13 ctr,UBC13 conf
O=C(CCCCCn1c(SCc2ccncc2)nc2ccccc2c1=O)NCc1ccco1,2,14,69*,17,-3,47*
COc1cccc(N=Nc2c(N)[nH]n3c(=O)cc(-c4ccccc4)nc23)c1,11,19,-72,37,nt,nt
C=CCNC(=O)/C(C#N)=C/c1c(N2CCN(c3ccccc3)CC2)nc2c(C)cccn2c1=O,-77,24,5,14,nt,nt
Cc1c(C(O)CN2CCN(Cc3ccc4c(c3)OCO4)CC2)c2ccccc2n1C (stereo not drawn),1,37,5,-1,nt,nt
CC(=O)N/C(=N/c1nc(C)cc(C)n1)Nc1ccc2ccccc2c1,3,nt,nt,nt,nt,nt
O=C(Nc1ccc(C2=NCCN2)cc1)c1ccc(C(=O)Nc2ccc(C3=NCCN3)cc2)c(Cl)c1,nt,-8,104*,-22,0,118*
CC(=O)Nc1ccc(S(=O)(=O)NCCSc2ccccn2)cc1,-2,-4,-14,1,nt,nt
C[C@]12c3[nH]c4ccc(Cl)cc4c3CCN1C(=O)[C@@H](CC(=O)NCCN1CCOCC1)C[C@@H]2C(=O)N1CCOCC1,-2,nt,nt,6,nt,nt
Nc1nonc1-n1nnc(C(=O)N/N=C/c2ccccc2Br)c1CN1CCCC1,nt,14,63*,5,-4,2
COC(=O)c1[nH]c2cccc(OC)c2c1NC(=O)CN1CCN(c2cccc(OC)c2)C(C)C1 (stereo not drawn),-12,11,9,14,nt,nt
Cc1ncc(S(=O)(=O)c2ccc(Cl)cc2)c(N)n1,4,2,45*,-4,-1,49*
CCN1CCN(CCCNC(=O)c2ccc3c(c2)NC(=O)/C(=C\c2cccc(C)c2)S3)CC1,11,7,55*,36,0,65*
CN(C)CCNC=C(C(=O)Nc1ccc(Cl)cc1Cl)C(=O)Nc1ccc(Cl)cc1Cl,0,8,56*,9,-2,80*
CCC(C)N(CCNC(=O)c1ccc2c(c1)NC(=O)c1ccccc1S2)C1CCCCC1 (stereo not drawn),7,14,52*,15,-2,70*
CCc1cccc(NC(=O)CSC2=NS(=O)(=O)c3ccccc32)c1,9,-5,47*,-13,0,25
O=C(CCNC(=O)Cn1ccc2ccccc2c1=O)NCCN1CCN(c2ccccc2F)CC1,4,8,91*,2,2,101*
CCC(=O)NC(c1cccs1)c1cc(Cl)c2ccccc2c1O (stereo not drawn),-3,8,49*,6,-2,34
NC(=O)c1ccc(Cn2c(C(=O)c3cc(Cl)c(N)c(Cl)c3)c3ccccc3[n+]2[O-])cc1,2,-1,98*,16,0,95*
CC(=O)Nc1ccc(NC(=O)c2nc(S(=O)(=O)Cc3ccccc3)ncc2Cl)cc1,2,-3,47*,5,-4,45*
O=C(Cc1ccccc1)NN=Cc1ccc(S(=O)(=O)O)o1,2,nt,nt,nt,nt,nt
Cc1ccccc1C(=O)N1CCN(c2ccc(NC(=S)NC(=O)c3cccs3)cc2)CC1,5,23,86*,1,2,85*
CC(=O)c1ccc(OCC(O)CN2CCN(CCN3C(=O)c4cccc5cccc(c45)C3=O)CC2)cc1 (stereo not drawn),nt,3,96*,4,-2,103*
O=C(CCc1ccccc1)NNC(=O)c1ccccn1,2,-5,50*,-1,2,64*
